Activity calls are given as the source filed them. The rule behind the calls is not given here.

Among the data in ChEMBL document CHEMBL1649401, “Synthesis and biophysical evaluation of arylhydrazono-1H-2-indolinones as β-amyloid aggregation inhibitors” (Eur J Med Chem, 2011) are inhibition, IC50 and solubility values, retold here.

Series [1] is described as follows: Inhibition of amyloid beta (1 to 40) aggregation at 100 uM after 2 hrs by thioflavin T based fluorometric assay. In short, it runs like this:
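Aβ1-40 (HFIP-treated, lyophilized) at 30 μM in PBS (0.01 M, NaCl 0.1 M, pH 7.4) containing 2% HFIP and 10% DMSO. Incubated with inhibitor in triplicate, 2 h at 25 °C. Sample mixed with 25 μM ThT in 0.025 M phosphate pH 6.0, read at ex 440/em 485 nm. % inhibition = 100 − [(Fi − Fb)/F0]×100. Screen at 100 μM.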

A short description of series [2]: Inhibition of amyloid beta (1 to 40) aggregation after 2 hrs by thioflavin T based fluorometric assay.
A short description of series [3]: Inhibition of amyloid beta (1 to 40) aggregation assessed as reduction of exponential phase of thioflavin T fluorescence curve at 5 uM after 3 to 4 days. In short, it runs like this:
(§1)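 Aβ1-40 (50 μM) incubated alone or with compound in 0.217 M phosphate pH 8.0, 10% ethanol, 37 °C. Aliquots taken at time points over several days and analyzed by ThT fluorescence. Values expressed as percentage of the plateau fluorescence of free aggregation.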

A short description of series [4]: Inhibition of amyloid beta (1 to 40) aggregation assessed as reduction of autocorrelation function particles size at 5 uM after 3 days by dynamic light-scattering analysis. The method, boiled down:
(§2)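 Dynamic light scattering at a 173° backscatter angle with a 633 nm laser, cell held at 37 °C. z-averaged hydrodynamic diameter obtained by second-order cumulant analysis and the Stokes–Einstein equation.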

A short description of series [5]: Inhibition of amyloid beta (1 to 40) aggregation assessed as inhibition of extended fibrils formation at 5 uM after 7 days by transmission electron microscopic analysis.
A short description of series [6]: Inhibition of amyloid beta (1 to 40) aggregation assessed as loss of beta-sheet structure up to 100 uM after up to 8 days by CD spectroscopy assay. The method, boiled down:
(§3)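 Samples as for TEM: 50 μM Aβ1-40, 0.217 M phosphate pH 8.0, 10% ethanol, 37 °C incubation, aliquots removed over time. Spectra 195–250 nm, 0.1 cm cell, room temperature, 0.1 nm steps, 4 nm bandwidth. Buffer/ethanol (± compound) blank subtracted. Absolute 215 nm ellipticity plotted vs incubation time.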

Series [7] is described as follows: Inhibition of amyloid beta (1 to 40) aggregation assessed as formation of long and curly fibrils at 5 uM after 7 days by transmission electron microscopic analysis.
Series [8] in a line: Inhibition of amyloid beta (1 to 40) aggregation assessed as effect on extension of beta-sheet content at 5 uM after 2 days by CD spectroscopy assay. The method, boiled down:
as §3

A short description of series [9]: Inhibition of amyloid beta (1 to 40) aggregation assessed as effect on extension of beta-sheet content at 5 uM up to 8 days by CD spectroscopy assay. The method, boiled down: as §3
Series [10] in a line: Solubility of the compound in aqueous buffer. It counts as physicochemical.
Series [11] is described as follows: Inhibition of amyloid beta (1 to 40) aggregation assessed as delay in formation of fibrils at 5 uM after 12 hrs by dynamic light-scattering analysis. In short, it runs like this: as §2
Series [12] can be described thus: Inhibition of amyloid beta (1 to 40) aggregation assessed as reduction of exponential phase of thioflavin T fluorescence curve at 25 uM after 3 to 4 days. In short, it runs like this:
as §1

Series [13] is described as follows: Inhibition of amyloid beta (1 to 40) aggregation assessed as reduction of exponential phase of thioflavin T fluorescence curve at 100 uM after 3 to 4 days. In short, it runs like this:
as §1

A short description of series [14]: Inhibition of amyloid beta (1 to 40) aggregation assessed as loss of stable random coil arrangement of peptide up to 100 uM after up to 8 days by CD spectroscopy assay. The method, boiled down:
as §3

As usually defined, the inhibition is the change of the read-out against control, counted positive when it falls. In series [1], `O=C1Nc2ccc(Br)cc2/C1=N/Nc1ccc(Cl)cc1` registered an inhibition of 63%.

`COc1ccc2c(c1)/C(=N/Nc1ccc(OCc3ccccc3)cc1)C(=O)N2` gave an inhibition in series [1] of 20%.

In turn, `O=C1Nc2ccccc2/C1=N/Nc1ccccc1Cl` had an inhibition in series [1] of 44%.

The term IC50 denotes the concentration needed to halve the response being measured. The compound `O=C1Nc2cc(O)c(O)cc2/C1=N/Nc1ccc(Cl)cc1` yielded an IC50 in [2] of 17 µM.

`CC(C)c1ccc(N/N=C2\C(=O)Nc3ccccc32)cc1` displayed an inhibition in [1] of 64%.

Turning to `COc1cc2c(cc1OC)/C(=N/Nc1ccccc1)C(=O)N2`, in [1], the inhibition stood at 68%.

In series [2], `O=C1Nc2cc(O)c(O)cc2/C1=N/Nc1ccc(O)cc1` displayed an IC50 of 24 µM.

In turn, `COc1ccc(N/N=C2\C(=O)Nc3cc(OC)c(OC)cc32)cc1` yielded an IC50 in series [2] of 22 µM.

With `O=C1Nc2ccc(O)cc2/C1=N/Nc1ccc(O)cc1`, the inhibition in [1] was determined as 61%.

With `COc1ccc2[nH]c(O)c(/N=N/c3ccccc3)c2c1`, the inhibition in [1] worked out at 52%.

The compound `COc1ccc(N/N=C2\C(=O)Nc3ccccc32)cc1` came in with an IC50 in series [2] of 13 µM. This counts as double-digit micromolar.

For the compound `O=C1Nc2ccccc2/C1=N/Nc1ccc(OC(F)(F)F)cc1`, the inhibition in series [1] was 57%.

On to `O=C1Nc2ccccc2/C1=N/Nc1cccc(F)c1`, for which the inhibition in [1] came to 52%.

In series [2], `O=C1Nc2cc(O)ccc2/C1=N/Nc1ccccc1` returned an IC50 of 22 µM.

`O=C1Nc2ccccc2/C1=N/Nc1cccc(Cl)c1` displayed an inhibition in series [1] of 39%.

Regarding `O=C1Nc2ccccc2/C1=N/Nc1cccc([N+](=O)[O-])c1`, in series [1], the inhibition is 29%.

As to `CC(C)c1ccc(N/N=C2\C(=O)Nc3cc(O)ccc32)cc1`, the IC50 in series [2] was determined as 6 µM.

In the case of `COc1ccc2c(c1)/C(=N/Nc1ccc(C(C)C)cc1)C(=O)N2`, in series [2], inhibition was half-maximal at 0.4 µM (IC50).

`O=C1Nc2ccc(O)cc2/C1=N/Nc1cccc(Cl)c1` showed an IC50 in series [2] of 18 µM. This IC50 lies about 45-fold higher than the previous one.

`COc1ccc2c(c1)NC(=O)/C2=N\Nc1ccccc1` displayed a concentration for half-maximal inhibition (IC50) in [2] of 5.8 µM.

In [1], `Oc1[nH]c2ccccc2c1/N=N/c1ccccc1` registered an inhibition of 61%.

Regarding `COc1cc2c(cc1OC)/C(=N/Nc1ccc(Cl)cc1)C(=O)N2`, in series [1], the inhibition amounted to 71%.

In series [1], `O=C1Nc2cc(Cl)c(F)cc2/C1=N/Nc1ccc(Cl)cc1` returned an inhibition of 28%.

The compound `CC(C)c1ccc(N/N=C2\C(=O)Nc3ccc(O)cc32)cc1` came in with an IC50 in [2] of 21 µM.

`COc1ccc2c(c1)/C(=N/Nc1cccc(OCc3ccccc3)c1)C(=O)N2` gave an inhibition in series [1] of 44%.

`O=C1Nc2ccccc2/C1=N/Nc1ccc(Cl)cc1` displayed an inhibition in series [1] of 24%.

As for `COc1cc2c(cc1OC)/C(=N/Nc1cccc(Cl)c1)C(=O)N2`, in series [2], the IC50 was 17 µM.

`COc1cc2c(cc1OC)/C(=N/Nc1ccccc1Cl)C(=O)N2` showed an inhibition in series [1] of 68%.

With `COc1ccc2c(c1)/C(=N/Nc1cccc(C(C)(C)C)c1)C(=O)N2`, the inhibition in [1] was 56%.

In the case of `COc1ccc(N/N=C2\C(=O)Nc3ccc(OC)cc32)cc1`, the IC50 in series [2] stood at 3.7 µM.

Turning to `CC(C)c1ccc(N/N=C2\C(=O)Nc3cc(O)c(O)cc32)cc1`, the IC50 in [2] was found to be 1.6 µM.

`O=C1Nc2ccc(O)cc2/C1=N/Nc1ccccc1` had an inhibition in series [1] of 62%.

With `O=C1Nc2cc(O)c(O)cc2/C1=N/Nc1ccccc1`, the IC50 in series [2] stood at 4.3 µM.

In turn, `COc1ccc2c(c1)/C(=N/Nc1ccc(C(C)(C)C)cc1)C(=O)N2` gave an IC50 in [2] of 15 µM.

In [1], `COc1ccc2c(c1)/C(=N/Nc1ccc(Cl)cc1)C(=O)N2` returned an inhibition of 43%.

On to `COc1cc2c(cc1OC)/C(=N/Nc1ccc(C(C)C)cc1)C(=O)N2`, for which the half-maximal inhibitory concentration (IC50) in [2] amounted to 4.4 µM. That is a single-digit micromolar value.

In turn, `O=C1Nc2ccccc2/C1=N/Nc1ccc(O)cc1` gave an IC50 in series [2] of 9.3 µM.

The compound `COc1ccc2c(c1)/C(=N/Nc1cccc(Cl)c1)C(=O)N2` showed an inhibition in series [1] of 72%.

As for `O=C1Nc2ccc([N+](=O)[O-])cc2/C1=N/Nc1ccccc1`, the inhibition in series [1] is 0%.

Regarding `O=C1Nc2cc(O)c(O)cc2/C1=N/Nc1cccc(Cl)c1`, the inhibition entry in series [3], in series [5], in [6], in series [7], in [9] and in [11] was “Active” in each case. For the same compound, the inhibition entry in series [12], in series [13] and in [14] was “Active” each time. The inhibition result in [4] and in [8] was “inactive” throughout. Besides, half-maximal inhibition in [2] (IC50) was put at 1.1 µM. Moreover, the solubility entry in [10] is “soluble”.

With `COc1ccc2c(c1)/C(=N/Nc1ccc(C)cc1)C(=O)N2`, the inhibition in series [1] was determined as 29%.

Turning to `O=C1Nc2cc(O)c(O)cc2/C1=N/Nc1ccccc1Cl`, the IC50 in [2] was found to be 11 µM. This counts as double-digit micromolar.

In turn, `O=C1Nc2ccc([N+](=O)[O-])cc2/C1=N/Nc1ccc(Cl)cc1` showed an inhibition in [1] of 12%.

Compound `COc1ccc2c(c1)NC(=O)/C2=N\Nc1ccc(C(C)C)cc1` returned an IC50 in series [2] of 7.1 µM.
